This note sets out measurements from ChEMBL document CHEMBL3217512, “Indole/triazole conjugates are selective inhibitors and inducers of bacterial biofilms” (Medchemcomm, 2013).

In series [1] the test system is Staphylococcus aureus. Nature of the series: Antimicrobial activity against methicillin-resistant Staphylococcus aureus BAA 44 assessed as effect on planktonic growth at IC50 after 2 to 24 hrs. In kind it is organism-based. Particulars: in vivo.
Series [2] concerns Escherichia coli. Nature of the series: Antimicrobial activity against Escherichia coli K-12 ER2718 assessed as effect on planktonic growth at PC75 after 2 to 24 hrs by colony count method. In kind it is organism-based. Particulars: in vivo.
Series [3] relates to Acinetobacter baumannii. Nature of the series: Antimicrobial activity against Acinetobacter baumannii 19606 assessed as effect on planktonic growth at IC50 after 2 to 24 hrs by colony count method. Also on record: species or system ATCC 19606.
Series [4] has as its system Staphylococcus aureus. Nature of the series: Inhibition of biofilm formation in methicillin-resistant Staphylococcus aureus BAA 44 at 150 uM after 24 hrs by crystal violet staining-based assay relative to control. It is filed as functional. To be noted: BAA 44, 24 h. An outline of the steps: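 Static biofilm development in MRSA, read out by crystal violet staining against an untreated control. Initial screen at 150 μM. Inhibitors then went to dose-response, with IC50 taken as the concentration giving 50% inhibition of biofilm growth. Induction was judged at 50 μM: under 50% induction counted as "inducer", over 50% as "strong inducer".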

In series [5] the test system is Escherichia coli. The experiment in a line: Induction of biofilm formation in Escherichia coli K-12 ER2718 assessed as concentration required for 75% promotion of biofilm formation after 24 hrs by crystal violet staining-based assay. In kind it is functional. An outline of the steps: (§1)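 For strong inducers of E. coli biofilm, dose-response curves were run in the static crystal violet assay. PC25, PC50 and PC75 are the concentrations promoting biofilm formation by 25%, 50% and 75%.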

Series [6] relates to Escherichia coli. The experiment in a line: Antimicrobial activity against Escherichia coli K-12 ER2718 assessed as effect on planktonic growth at PC50 after 2 to 24 hrs by colony count method. It is filed as organism-based. Particulars: in vivo.
The subject of series [7] is Escherichia coli. Nature of the series: Antimicrobial activity against Escherichia coli K-12 ER2718 assessed as effect on planktonic growth at 50 uM after 2 to 24 hrs. It is filed as organism-based. An outline of the steps: (§2)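 Growth curve analysis of planktonic bacteria with each biofilm inducer at 50 μM, used to assess toxicity.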
The subject of series [8] is Staphylococcus aureus. Nature of the series: Antimicrobial activity against Staphylococcus aureus 29213 assessed as effect on planktonic growth at IC50 after 2 to 24 hrs. In kind it is organism-based. To be noted: in vivo.
For series [9], the system named is Escherichia coli. The experiment in a line: Antimicrobial activity against Escherichia coli K-12 ER2718 assessed as effect on planktonic growth at IC50 after 2 to 24 hrs. In kind it is organism-based.
Series [10] deals with Staphylococcus aureus. The experiment in a line: Inhibition of biofilm formation in Staphylococcus aureus 29213 after 24 hrs by crystal violet staining-based assay. In kind it is functional, organism-based. To be noted: Staphylococcus aureus, 29213, 24 h. An outline of the steps:
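Compounds active in the 150 μM screen were taken into dose-response studies under static conditions with a crystal violet read-out. IC50 is the concentration that inhibits 50% of biofilm growth relative to an untreated control.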

The test system of series [11] is Acinetobacter baumannii. Nature of the series: Inhibition of biofilm formation in Acinetobacter baumannii 19606 at 150 uM after 24 hrs by crystal violet staining-based assay relative to control. Particulars: ATCC 19606 = CIP 70.34 = JCM 6841, 24 h. In kind it is functional.
The test system of series [12] is Escherichia coli. The experiment in a line: Antimicrobial activity against Escherichia coli K-12 ER2718 assessed as effect on planktonic growth at PC75 after 2 to 24 hrs. It is filed as organism-based. Particulars: in vivo.
The test system of series [13] is Escherichia coli. Nature of the series: Induction of biofilm formation in Escherichia coli K-12 ER2718 assessed as concentration required for 25% promotion of biofilm formation after 24 hrs by crystal violet staining-based assay. In kind it is functional. An outline of the steps: as §1
The subject of series [14] is Staphylococcus aureus. Nature of the series: Antimicrobial activity against Staphylococcus aureus 29213 assessed as effect on planktonic growth at IC50 after 2 to 24 hrs by colony count method. It is filed as organism-based. Particulars: in vivo.
Series [15] relates to Acinetobacter baumannii. The experiment in a line: Antimicrobial activity against Acinetobacter baumannii 19606 assessed as effect on planktonic growth at IC50 after 2 to 24 hrs. On the set-up: species or system ATCC 19606.
In series [16] the test system is Escherichia coli. The experiment in a line: Induction of biofilm formation in Escherichia coli K-12 ER2718 at 50 uM after 24 hrs by crystal violet staining-based assay relative to control. It is filed as functional. An outline of the steps: (§3)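 Static biofilm assay with compounds at 50 μM and crystal violet read-out, relative to an untreated control. Compounds increasing biofilm by less than 50% were called inducers, and by more than 50% strong inducers.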

For series [17], the system named is Escherichia coli. Nature of the series: Antimicrobial activity against Escherichia coli K-12 ER2718 assessed as effect on planktonic growth at PC25 after 2 to 24 hrs. It is filed as organism-based.
The subject of series [18] is Escherichia coli. The experiment in a line: Antimicrobial activity against Escherichia coli K-12 ER2718 assessed as effect on planktonic growth at PC25 after 2 to 24 hrs by colony count method. In kind it is organism-based.
Series [19] has as its system Escherichia coli. Nature of the series: Induction of biofilm formation in Escherichia coli K-12 ER2718 assessed as concentration required for 50% promotion of biofilm formation after 24 hrs by crystal violet staining-based assay. It is filed as functional. An outline of the steps:
as §1

Series [20] deals with Escherichia coli. Nature of the series: Antimicrobial activity against Escherichia coli K-12 ER2718 assessed as effect on planktonic growth at IC50 after 2 to 24 hrs by colony count method. In kind it is organism-based.
In series [21] the test system is Staphylococcus aureus. Nature of the series: Antimicrobial activity against methicillin-resistant Staphylococcus aureus BAA 44 assessed as effect on planktonic growth at IC50 after 2 to 24 hrs by colony count method. In kind it is organism-based. Particulars: in vivo.
For series [22], the system named is Escherichia coli. Nature of the series: Antimicrobial activity against Escherichia coli K-12 ER2718 assessed as effect on planktonic growth at PC50 after 2 to 24 hrs. It is filed as organism-based.
The subject of series [23] is Staphylococcus aureus. The experiment in a line: Inhibition of biofilm formation in Staphylococcus aureus 29213 at 150 uM after 24 hrs by crystal violet staining-based assay relative to control. It is filed as functional. To be noted: Staphylococcus aureus, 29213, 24 h.
Series [24] relates to Acinetobacter baumannii. Nature of the series: Antimicrobial activity against Acinetobacter baumannii 19606 assessed as effect on planktonic growth at PC25 after 2 to 24 hrs by colony count method. On the set-up: species or system ATCC 19606.
Series [25] deals with Acinetobacter baumannii. The experiment in a line: Antimicrobial activity against Acinetobacter baumannii 19606 assessed as effect on planktonic growth at PC50 after 2 to 24 hrs. Also on record: species or system ATCC 19606.
Series [26] deals with Acinetobacter baumannii. The experiment in a line: Antimicrobial activity against Acinetobacter baumannii 19606 assessed as effect on planktonic growth at PC50 after 2 to 24 hrs by colony count method. On the set-up: species or system ATCC 19606.
Series [27] deals with Acinetobacter baumannii. Nature of the series: Antimicrobial activity against Acinetobacter baumannii 19606 assessed as effect on planktonic growth at PC75 after 2 to 24 hrs by colony count method. On the set-up: species or system ATCC 19606.
Series [28] concerns Acinetobacter baumannii. The experiment in a line: Antimicrobial activity against Acinetobacter baumannii 19606 assessed as effect on planktonic growth at PC75 after 2 to 24 hrs. On the set-up: species or system ATCC 19606.
Series [29] concerns Acinetobacter baumannii. Nature of the series: Antimicrobial activity against Acinetobacter baumannii 19606 assessed as effect on planktonic growth at PC25 after 2 to 24 hrs. Also on record: species or system ATCC 19606.
For series [30], the system named is Acinetobacter baumannii. The experiment in a line: Antimicrobial activity against Acinetobacter baumannii 19606 assessed as effect on planktonic growth at 50 uM after 2 to 24 hrs. On the set-up: species or system ATCC 19606. An outline of the steps: as §2
In series [31] the test system is Acinetobacter baumannii. Nature of the series: Induction of biofilm formation in Acinetobacter baumannii 19606 at 50 uM after 24 hrs by crystal violet staining-based assay relative to control. It is filed as functional, ATCC 19606 = CIP 70.34 = JCM 6841. An outline of the steps:
as §3

As to `CCCCCCCc1ccc(C(=O)NCCn2cc(Cc3c[nH]c4ccccc34)nn2)cc1`, the Activity entry in the series on Staphylococcus aureus [1] is “Non-toxic”; in the series with Escherichia coli [2] it was “Non-toxic”; with Acinetobacter baumannii [3], “Non-toxic”; in the series with Escherichia coli [5] it was 119.7 µM; in the series on Escherichia coli [6] it was “Non-toxic”; with Escherichia coli [7], “Non-toxic”. Further, the Activity result in the series with Staphylococcus aureus [8] is “Non-toxic”; in the series on Escherichia coli [9] it was “Non-toxic”; with Escherichia coli [12], “Non-toxic”; in the series on Escherichia coli [13], 50.5 µM; with Staphylococcus aureus [14], “Non-toxic”; in the series with Acinetobacter baumannii [15] it was “Non-toxic”. Further, the Activity in the series on Escherichia coli [16] is above 50%; in the series with Escherichia coli [17] it was “Non-toxic”; with Escherichia coli [18] it was “Non-toxic”; in the series on Escherichia coli [19], 80.7 µM; in the series with Escherichia coli [20], “Non-toxic”; in the series with Staphylococcus aureus [21] it was “Non-toxic”. The Activity entry in the series on Escherichia coli [22] is “Non-toxic”. Further, the inhibition (in general, the percentage by which the read-out fell short of the control) at 150 µM with Staphylococcus aureus [4] is below 5%; with Acinetobacter baumannii [11], 30%. In addition, the IC50 (in general, the concentration that inhibits the measured activity by half) with Staphylococcus aureus [10] was 175 µM.
`CCCCCc1ccc(C(=O)NCCn2cc(Cc3csc4ccccc34)nn2)cc1`: the Activity entry is “Non-toxic” in the series with Staphylococcus aureus [1]; “Non-toxic” with Escherichia coli [2]; “Non-toxic” with Acinetobacter baumannii [3]; 151.9 µM in the series with Escherichia coli [5]; “Non-toxic” in the series with Escherichia coli [6]; “Non-toxic” in the series with Escherichia coli [7]. Moreover, the Activity result with Staphylococcus aureus [8] is “Non-toxic”; with Escherichia coli [9] it was “Non-toxic”; in the series with Escherichia coli [12], “Non-toxic”; in the series with Escherichia coli [13], 26.7 µM; with Staphylococcus aureus [14], “Non-toxic”; in the series with Acinetobacter baumannii [15] it was “Non-toxic”. In addition, the Activity in the series on Escherichia coli [16] was above 50%; in the series on Escherichia coli [17], “Non-toxic”; in the series with Escherichia coli [18], “Non-toxic”; with Escherichia coli [19], 99.8 µM; in the series on Escherichia coli [20], “Non-toxic”; in the series with Staphylococcus aureus [21], “Non-toxic”. In addition, in the series with Escherichia coli [22], the Activity entry is “Non-toxic”. Also, the inhibition at 150 µM in the series with Staphylococcus aureus [23], with Staphylococcus aureus [4] and with Acinetobacter baumannii [11] was below 5% each time.
`O=C(Cn1cc(Cc2csc3ccccc23)nn1)Nc1ccccc1`: the Activity result in the series with Staphylococcus aureus [1], in the series on Escherichia coli [2], in the series with Acinetobacter baumannii [3], in the series on Acinetobacter baumannii [24], in the series on Acinetobacter baumannii [25] and with Escherichia coli [6] was “Non-toxic” throughout. The Activity entry in the series with Escherichia coli [7], with Staphylococcus aureus [8], in the series on Escherichia coli [9], in the series with Escherichia coli [12], in the series on Staphylococcus aureus [14] and in the series with Acinetobacter baumannii [15] was “Non-toxic” each time. Also, the Activity in the series on Escherichia coli [16] is listed as below 50%; in the series on Acinetobacter baumannii [26] it was “Non-toxic”; in the series with Escherichia coli [17], “Non-toxic”; in the series on Escherichia coli [18] it was “Non-toxic”; in the series with Acinetobacter baumannii [27], “Non-toxic”; in the series with Acinetobacter baumannii [28] it was “Non-toxic”. Also, the Activity entry with Acinetobacter baumannii [29] was “Non-toxic”; with Acinetobacter baumannii [30], “Non-toxic”; with Escherichia coli [20], “Non-toxic”; with Staphylococcus aureus [21] it was “Non-toxic”; in the series on Acinetobacter baumannii [31], below 50%; in the series with Escherichia coli [22], “Non-toxic”. The same compound came in with an inhibition at 150 µM with Staphylococcus aureus [4] of 20%. Further, the IC50 with Staphylococcus aureus [10] worked out at 215 µM.
Consider `CCCCCc1ccc(C(=O)NCCn2cc(Cc3c[nH]c4ccccc34)nn2)cc1`, for which the Activity result in the series with Staphylococcus aureus [1] was “Non-toxic”; in the series with Escherichia coli [2], “Non-toxic”; in the series with Acinetobacter baumannii [3] it was “Non-toxic”; in the series on Escherichia coli [5] it was 111.6 µM; in the series on Escherichia coli [6], “Non-toxic”; in the series with Escherichia coli [7], “Non-toxic”. Further, the Activity result with Staphylococcus aureus [8] was “Non-toxic”; with Escherichia coli [9], “Non-toxic”; in the series with Escherichia coli [12], “Non-toxic”; with Escherichia coli [13], 48.3 µM; in the series with Staphylococcus aureus [14], “Non-toxic”; with Acinetobacter baumannii [15], “Non-toxic”. The Activity in the series with Escherichia coli [16] was above 50%; in the series with Escherichia coli [17], “Non-toxic”; in the series on Escherichia coli [18] it was “Non-toxic”; in the series on Escherichia coli [19], 74.8 µM; in the series on Escherichia coli [20], “Non-toxic”; in the series with Staphylococcus aureus [21] it was “Non-toxic”. Besides, the Activity entry in the series with Escherichia coli [22] is “Non-toxic”. The inhibition at 150 µM in the series on Staphylococcus aureus [4] and in the series on Acinetobacter baumannii [11] was below 5% throughout. This compound had an IC50 in the series on Staphylococcus aureus [10] of 44.4 µM.
